According to ChEMBL document CHEMBL2203028, “SAR and Lead Optimization of an HIV-1 Vif-APOBEC3G Axis Inhibitor” (ACS Med Chem Lett, 2012):
Activity calls are given as the source filed them. The calls are words filed in the database; no cut-off is given here.

Key:
[1] = (§1) Inhibition of X4-tropic HIV-1 LAI Vif infected in MT4 cells assessed as inhibition of viral replication incubated for 10 to 15 days measured on every second day by reverse transcriptase assay by reverse transcriptase assay; type: cell-based, Human immunodeficiency virus 1
In short: (§2)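 Cells (2 x 10⁵/well) were pretreated overnight with 1 to 50 µM compound in RPMI with 10% FBS, then infected with X4-tropic HIV-1 LAI. Cultures were kept ± compound for 10-15 days. Every second day, 1/3 of supernatant was replaced with compound-containing medium, and RT activity was measured in supernatant. RN-18 served as positive control and untreated cells as negative control. There were ≥3 repeats; IC50 was calculated.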

[2] = (§3) Inhibition of X4 tropic HIV-1 LAI Vif infected in H9 cells assessed as inhibition of viral replication incubated for 10 to 15 days measured on every second day by reverse transcriptase assay; type: cell-based, Human immunodeficiency virus 1; in short: as §2
[3] = tested on: Human immunodeficiency virus 1; experiment: Inhibition of HIV-1 GFP tagged Vif expressed in 293FT cells co-expressing HA-tagged A3G assessed as downregulation of GFP-Vif expression at 50 uM incubated for 16 hrs by immunoblotting assay; type: cell-based
In short: (§4)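 293FT cells co-expressing HA-tagged A3G with GFP-tagged Vif or ΔVif were grown for 16 h with antagonist at 50 µM or without compound. Extracts were immunoblotted with anti-HA (A3G), anti-GFP (Vif) and anti-GAPDH antibodies. A3G and Vif levels were compared with untreated Vif-expressing cells. RN-18 served as positive control and choline chloride as a further control.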

[4] = tested on: Human immunodeficiency virus 1; experiment: Inhibition of HIV-1 GFP tagged Vif expressed in 293FT cells co-expressing HA-tagged A3G assessed as upregulation of HA-A3G expression at 50 uM incubated for 16 hrs by immunoblotting assay; type: cell-based; in short: as §4
MT4 = experiment: as §1; type: cell-based; conditions: Human immunodeficiency virus 1; in short: as §2
H9 = experiment: as §3; type: cell-based; conditions: Human immunodeficiency virus 1; in short: as §2
[5] = Cytotoxicity against human Fa2N-4 cells upto 50 uM by luminescence ATP detection assay; type: cell-based
[6] = Kinetic solubility at pH 5.0 by UV spectroscopic analysis; type: physicochemical; conditions: buffer
Liver microsomes = experiment: Metabolic stability in human liver microsomes; type: ADME, Microsome
[7] = Permeability across synthetic membrane at pH 7.4 by PAMPA assay; type: ADME
[8] = Permeability across synthetic membrane at pH 6.2 by PAMPA assay; type: ADME
[9] = Permeability across synthetic membrane at pH 5.0 by PAMPA assay; type: ADME
Plasma [10] = experiment: Metabolic stability in human plasma; type: ADME, cell-free
[11] = Kinetic solubility at pH 7.2 by UV spectroscopic analysis; type: physicochemical; conditions: buffer
[12] = Kinetic solubility at pH 6.2 by UV spectroscopic analysis; type: physicochemical; conditions: buffer
Plasma [13] = experiment: Plasma protein binding in human; type: ADME, cell-free
[14] = Inhibition of X4-tropic HIV-1 LAI Vif infected in CEM cells assessed as inhibition of viral replication incubated for 14 to 21 days measured on every other day by reverse transcriptase assay; type: cell-based; conditions: Human immunodeficiency virus 1, LAI, CCRF-CEM
[15] = Inhibition of X4-tropic HIV-1 LAI Vif infected in MT4 cells assessed as inhibition of viral replication incubated for 10 to 15 days measured on every other day by reverse transcriptase assay; conditions: Human immunodeficiency virus 1, LAI
[16] = Human immunodeficiency virus 1, LAI, H9, read-out: IC50

SMILES | IC50 ([1]; mt4) | IC50 [2, 16] [µM] | GFP-Vif downregulation activity call [3] | HA-A3G upregulation (active/not active) [4] | further results
CS(=O)(=O)Oc1ccccc1NC(=O)c1ccccc1Sc1ccc([N+](=O)[O-])cc1 | Not Active | 5.6 |  |  | 
COc1ccccc1NC(=O)c1ccccc1S(=O)(=O)c1ccc([N+](=O)[O-])cc1 | Not Active | 1.1 | Active | Active | 
COC(=O)c1ccc(Sc2ccccc2C(=O)Nc2ccccc2OC)cc1 |  |  |  |  | inhibition (MT4): inactive; inhibition (H9): inactive
COc1ccccc1NC(=O)c1ccc(C)nc1Sc1ccc([N+](=O)[O-])cc1 | Not Active | 1.5 | Active | Active | 
COc1ccccc1NC(=O)c1ccccc1S(=O)(=O)c1ccc(C(=O)[O-])cc1.C[N+](C)(C)CCO | Not Active | 10 | inactive | inactive | Activity [5]: Non-toxic; Kinetic_solubility [6]: soluble; Stability (Liver microsomes): Stable; permeability [7]: impermeable; permeability [8]: impermeable; permeability [9]: permeable; Stability (Plasma [10]): Stable; Kinetic_solubility [11]: soluble; Kinetic_solubility [12]: soluble; PPB (Plasma [13]): Active
COC(=O)c1ccc(NC(=O)c2ccccc2Sc2ccc([N+](=O)[O-])cc2)c(OC)c1 | Not Active | 10 |  |  | 
O=C(Nc1ccccc1I)c1ccccc1Sc1ccc([N+](=O)[O-])cc1 | Not Active | 4.3 |  |  | 
COc1ccccc1NC(=O)c1ccccc1Sc1ccc(C(=O)[O-])cc1.C[N+](C)(C)CCO | Not Active | 1 |  |  | inhibition (MT4): inactive; inhibition (H9): inactive
COc1ccccc1NC(=O)c1cccnc1Sc1ccc([N+](=O)[O-])cc1 | Not Active | 10 |  |  | 
COc1ccccc1NC(=O)c1ccc(Sc2ccc([N+](=O)[O-])cc2)cc1Cl | Not Active | 2.5 | Active | Active | 
COc1ccccc1NC(=O)c1ccccc1Cl |  |  | inactive | inactive | IC50 ([1]; Human immunodeficiency virus 1, LAI, MT4, read-out: IC50): > 50 µM; IC50 ([2]; h9): Not Active
COc1ccccc1NC(=O)c1ccccc1Sc1ccc([N+](=O)[O-])cc1 | Not Active | 6 | Active | Active | IC50 [14]: 4.5 µM; IC50 [15]: > 100 µM
